Each structure is given as a SMILES string. pKi: −log10 of the molar value. Where only a bound is given, the exact number is not on record here.

For assay [1], the target named is T1, D(2) dopamine receptor (Homo sapiens, UniProt P14416). In words: In vitro affinity at human cloned Dopamine receptor D2A by [3H]raclopride displacement.
In assay [2] the target is T2, 5-hydroxytryptamine receptor 1A (Rattus norvegicus, UniProt P19327).
T2 sequence (P19327 whole entry): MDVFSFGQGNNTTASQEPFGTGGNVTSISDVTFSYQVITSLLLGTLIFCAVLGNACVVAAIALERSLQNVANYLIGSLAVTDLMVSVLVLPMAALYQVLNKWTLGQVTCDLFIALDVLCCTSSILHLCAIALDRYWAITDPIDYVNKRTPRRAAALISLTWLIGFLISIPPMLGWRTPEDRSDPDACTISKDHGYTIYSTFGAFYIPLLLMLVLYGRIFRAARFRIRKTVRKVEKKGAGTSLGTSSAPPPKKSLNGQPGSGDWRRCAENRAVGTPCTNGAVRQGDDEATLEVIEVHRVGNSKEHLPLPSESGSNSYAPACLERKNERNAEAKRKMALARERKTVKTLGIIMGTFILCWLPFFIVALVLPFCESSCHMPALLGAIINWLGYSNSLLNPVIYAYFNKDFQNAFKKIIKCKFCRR
In words: In vitro affinity at 5-hydroxytryptamine 1A receptor of rat hippocampus by [3H]8-OH-DPAT displacement. It is filed as tissue-based. In short, it runs like this:
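Incubation in 50 mM Tris–HCl pH 7.4 containing 2.0 mM CaCl2, 1.0 mM MgCl2, 1.0 mM MnCl2 and 5.7 mM ascorbic acid, 45 min at 37 °C. Nonspecific binding defined with 100 μM 5-HT·HCl. Otherwise run as in an earlier report.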

In assay [3] the target is T3, D(1A) dopamine receptor (Rattus norvegicus, UniProt P18901). As to the kind of experiment: In vitro affinity at Dopamine receptor D1 of rat striatum by [3H]SCH-23,390 displacement. The format is tissue-based.
T3 sequence (P18901 whole entry): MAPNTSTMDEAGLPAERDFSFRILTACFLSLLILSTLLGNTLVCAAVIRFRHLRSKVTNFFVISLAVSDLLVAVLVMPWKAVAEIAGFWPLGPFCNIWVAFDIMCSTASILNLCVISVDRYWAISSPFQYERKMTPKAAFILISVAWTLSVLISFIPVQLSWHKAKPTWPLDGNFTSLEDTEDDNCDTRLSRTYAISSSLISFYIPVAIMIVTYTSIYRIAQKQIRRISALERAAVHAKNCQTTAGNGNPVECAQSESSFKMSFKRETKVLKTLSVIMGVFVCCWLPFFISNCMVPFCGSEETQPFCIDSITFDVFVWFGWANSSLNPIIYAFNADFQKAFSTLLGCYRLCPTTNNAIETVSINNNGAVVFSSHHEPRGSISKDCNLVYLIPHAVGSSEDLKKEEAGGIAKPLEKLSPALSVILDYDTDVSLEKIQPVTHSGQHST
Assay [4] concerns the target T1, D(2) dopamine receptor. As to the kind of experiment: In vitro affinity at human cloned Dopamine receptor D2A by [3H]-raclopride displacement.
In assay [5] the target is T3, D(1A) dopamine receptor. As to the kind of experiment: In vitro affinity at Dopamine receptor D1 of rat striatum by [3H]SCH-23390 displacement. The format is tissue-based.
Assay [6] relates to Rattus norvegicus. In words: In vivo effect on dihydroxyphenylalanine (DOPA) accumulation following decarboxylase inhibition was tested on striatum of reserpine-pretreated rats. The format is functional. In short, it runs like this: (§1)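 Rats pretreated with reserpine (5 mg/kg sc) 18–20 h before. Single sc doses of test agent in saline, sometimes with a few drops of glacial HOAc. Decarboxylase then blocked with NSD1015 (117 mg/kg sc). DOPA and 5-HTP measured in dissected brain regions by HPLC with electrochemical detection. Values given as percent of saline controls, n = 2–4. Statistics by one-way ANOVA with Fisher's PLSD.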

The subject of assay [7] is Rattus norvegicus. In words: In vivo effects on 5-hydroxytryptophan (5-HTP) accumulation following decarboxylase inhibition was tested on cortex of reserpine-pretreated rats. The format is functional. In short, it runs like this: as §1
In assay [8] the test system is Rattus norvegicus. In words: In vivo effects of single doses on dihydroxyphenylalanine (DOPA) accumulation following decarboxylase inhibition was investigated on limbic forebrain of reserpine-pretreated rats. It is filed as functional, Limbic system. In short, it runs like this: as §1
Assay [9] has as its system Rattus norvegicus. As to the kind of experiment: In vivo effect on dihydroxyphenylalanine (DOPA) accumulation following decarboxylase inhibition was tested on cortex of reserpine-pretreated rats. The format is functional. In a few lines: as §1
In assay [10] the test system is Rattus norvegicus. In words: In vivo effect on 5-hydroxytryptophan (5-HTP) accumulation following decarboxylase inhibition was tested on limbic forebrain of reserpine-pretreated rats. It is filed as functional, Limbic system. In short, it runs like this: as §1
In assay [11] the test system is Rattus norvegicus. As to the kind of experiment: In vivo effect on 5-hydroxytryptophan (5-HTP) accumulation following decarboxylase inhibition was investigated on striatum of reserpine-pretreated rats. It is filed as functional. In short, it runs like this:
as §1

Assay [12] deals with Rattus norvegicus. In words: In vivo effects on dihydroxyphenylalanine (DOPA) accumulation following decarboxylase inhibition was tested on cortex of reserpine-pretreated rats. It is filed as functional. In a few lines:
as §1

Assay [13] concerns Rattus norvegicus. In words: In vivo effects on dihydroxyphenylalanine (DOPA) accumulation following decarboxylase inhibition was tested on striatum of reserpine-pretreated rats. The format is functional. In short, it runs like this: as §1

T1 sequence (P14416 whole entry): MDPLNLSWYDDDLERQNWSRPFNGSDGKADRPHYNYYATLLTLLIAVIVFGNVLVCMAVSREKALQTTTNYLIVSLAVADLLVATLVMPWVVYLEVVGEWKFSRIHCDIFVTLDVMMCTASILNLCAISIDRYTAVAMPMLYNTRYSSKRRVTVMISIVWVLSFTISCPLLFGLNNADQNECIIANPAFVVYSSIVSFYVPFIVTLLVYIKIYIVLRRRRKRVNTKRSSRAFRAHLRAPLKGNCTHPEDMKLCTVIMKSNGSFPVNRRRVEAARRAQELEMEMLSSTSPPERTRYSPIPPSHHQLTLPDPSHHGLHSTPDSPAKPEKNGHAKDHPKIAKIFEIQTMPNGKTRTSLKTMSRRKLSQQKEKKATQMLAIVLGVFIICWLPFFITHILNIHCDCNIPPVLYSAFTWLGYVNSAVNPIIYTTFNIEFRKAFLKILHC

For `COc1c(C)ccc2c1-c1cccc3c1[C@@H](C2)NCC3`, the negative logarithm of the Ki (pKi) – broadly, the negative decadic logarithm of the Ki, by convention in mol/L – on D(2) dopamine receptor [1] is 5.33; in assay [2], 7.90; at D(1A) dopamine receptor [3], under 5.30.

For `CCc1ccc2c(c1O)-c1cccc3c1[C@@H](C2)N(C)CC3`, the values for the pKi (on D(2) dopamine receptor [4]; on D(1A) dopamine receptor [5]; in [2]) were 5.69, 6.11 and 8.04, respectively.

As for `COc1c(C)ccc2c1-c1cccc3c1[C@@H](C2)N(C)CC3`, the pKi on D(2) dopamine receptor [4] was 6.61; at D(1A) dopamine receptor [5], 6.41; in assay [2], 8.12.

For `Cc1ccc2c(c1O)-c1cccc3c1[C@@H](C2)N(C(C)C)CC3`, the pKi at D(2) dopamine receptor [4] is under 6.00; on D(1A) dopamine receptor [5], under 5.00; in assay [2], 6.62.

For the compound `CCCN1CCc2cccc3c2[C@H]1Cc1ccc(C)c(OC)c1-3`, the pKi is 6.62 on D(2) dopamine receptor [4], under 5.70 on D(1A) dopamine receptor [5] and 7.97 in assay [2].

In the case of `CC(=O)c1ccc2c(c1O)-c1cccc3c1[C@@H](C2)N(C)CC3`, the pKi is 5.56 on D(2) dopamine receptor [4] and 5.34 on D(1A) dopamine receptor [5].

Turning to `COc1c(C(C)=O)ccc2c1-c1cccc3c1[C@@H](C2)N(C)CC3`, the pKi at D(2) dopamine receptor [1] is 5.53; in assay [2] it was 6.82; at D(1A) dopamine receptor [3], 5.32.

`COc1c(C)ccc2c1-c1cccc3c1[C@@H](C2)N(Cc1ccccc1)CC3`: the pKi on D(2) dopamine receptor [1] and on D(1A) dopamine receptor [3] was under 5.30 each time.

As to `Cc1ccc2c(c1O)-c1cccc3c1[C@@H](C2)N(Cc1ccccc1)CC3`, the pKi on D(2) dopamine receptor [4] is under 6.00; on D(1A) dopamine receptor [5] it was under 5.30; in assay [2], 6.11.

As to `Cc1ccc2c(c1O)-c1cccc3c1[C@@H](C2)N(C)CC3`, the Accumulation came out at 90 in the assay on Rattus norvegicus [6]; 72 in the assay on Rattus norvegicus [7]; 84 in the assay on Rattus norvegicus [8]; 100 in the assay with Rattus norvegicus [9]; 58 with Rattus norvegicus [10]; 70 with Rattus norvegicus [11].

For the compound `CCCN1CCc2cccc3c2[C@H]1Cc1ccc(C)c(O)c1-3`, the pKi at D(2) dopamine receptor [4] was 6.60; on D(1A) dopamine receptor [5], under 5.70; in assay [2], 7.91. Besides, the Accumulation in the assay with Rattus norvegicus [12] worked out at 116; in the assay with Rattus norvegicus [7], 102; in the assay on Rattus norvegicus [13] it was 72; in the assay on Rattus norvegicus [8] it was 81; in the assay with Rattus norvegicus [10], 104; with Rattus norvegicus [11], 104.

On to `COc1c(OS(=O)(=O)C(F)(F)F)ccc2c1-c1cccc3c1[C@@H](C2)N(C)CC3`, for which the pKi on D(2) dopamine receptor [4] is 5.98; on D(1A) dopamine receptor [5], under 5.70; in assay [2], 5.79.

For the compound `COc1c(-c2ccco2)ccc2c1-c1cccc3c1[C@@H](C2)N(C)CC3`, the pKi is 6.24 at D(2) dopamine receptor [1], 6.00 in [2] and 4.85 on D(1A) dopamine receptor [3].

Regarding `CN1CCc2cccc3c2[C@H]1Cc1ccc(-c2ccccc2)c(O)c1-3`, the pKi at D(2) dopamine receptor [4] is under 6.00; on D(1A) dopamine receptor [5], 5.03; in assay [2], 5.96.

As to `Cc1ccc2c(c1O)-c1cccc3c1[C@@H](C2)NCC3`, the pKi at D(2) dopamine receptor [4] is under 5.00; at D(1A) dopamine receptor [5], 4.62; in [2], 8.49. In addition, the Accumulation in the assay with Rattus norvegicus [12] is listed as 93; in the assay on Rattus norvegicus [7], 40; in the assay with Rattus norvegicus [13] it was 78; in the assay on Rattus norvegicus [8], 85; with Rattus norvegicus [10], 37; in the assay on Rattus norvegicus [11] it was 47.

As for `CCCN1CCc2cccc3c2[C@H]1Cc1ccc(OS(=O)(=O)C(F)(F)F)c(OC)c1-3`, the pKi at D(2) dopamine receptor [4] was 6.39; at D(1A) dopamine receptor [5], under 5.70; in assay [2], 5.48.

For the compound `CCc1ccc2c(c1OC)-c1cccc3c1[C@@H](C2)N(C)CC3`, the pKi is 6.39 at D(2) dopamine receptor [4], 5.99 at D(1A) dopamine receptor [5] and 7.76 in assay [2].

Consider `COc1c(C)ccc2c1-c1cccc3c1[C@@H](C2)N(C(C)C)CC3`, for which the pKi is under 6.00 on D(2) dopamine receptor [4], under 5.30 on D(1A) dopamine receptor [5] and 6.19 in [2].

As to `C=Cc1ccc2c(c1OC)-c1cccc3c1[C@@H](C2)N(C)CC3`, the pKi at D(2) dopamine receptor [1] was 5.76; in assay [2], 6.97; on D(1A) dopamine receptor [3], 5.84.

The record behind these values is ChEMBL document CHEMBL1129624, “10-substituted 11-oxygenated (R)-aporphines: synthesis, pharmacology, and modeling of 5-HT1A receptor interactions” (J Med Chem, 1996).
